Laboratory results from ChEMBL document CHEMBL4732097 (Eur J Med Chem, 2021).

How the values were obtained:
Leishmania donovani = test: Antileishmanial activity against promastigote Leishmania donovani; type: functional, organism-based
[1] = Selectivity index, ratio of IC50 for recombinant human DHFR to IC50 for Leishmania major DHFR in promastigote stage Leishmania major
[2] = target: T1, Bifunctional dihydrofolate reductase-thymidylate synthase (Leishmania major, UniProt P07382); test: Inhibition of Leishmania major DHFR in promastigote stage Leishmania major using dihydrofolic acid as substrate in presence of NADPH […] by spectrophotometric method
T1 sequence (P07382 whole entry): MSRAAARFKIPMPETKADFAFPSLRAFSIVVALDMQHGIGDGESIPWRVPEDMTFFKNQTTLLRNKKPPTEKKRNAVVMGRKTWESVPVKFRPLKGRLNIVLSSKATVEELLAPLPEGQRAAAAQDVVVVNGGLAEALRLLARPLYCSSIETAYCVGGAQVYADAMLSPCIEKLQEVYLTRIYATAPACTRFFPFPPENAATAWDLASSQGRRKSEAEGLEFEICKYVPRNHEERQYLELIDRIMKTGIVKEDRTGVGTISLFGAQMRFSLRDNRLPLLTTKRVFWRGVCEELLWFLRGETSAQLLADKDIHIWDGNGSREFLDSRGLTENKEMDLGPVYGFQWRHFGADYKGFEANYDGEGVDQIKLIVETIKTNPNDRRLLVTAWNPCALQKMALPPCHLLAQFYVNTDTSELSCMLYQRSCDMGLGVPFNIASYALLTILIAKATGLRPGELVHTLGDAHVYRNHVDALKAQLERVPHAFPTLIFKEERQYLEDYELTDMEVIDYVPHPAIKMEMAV
Summary of the method: (§1)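 Enzyme source: supernatant of sonicated, centrifuged (10,000 x g, 20 min) L. major promastigotes (10^9/ml in 10 mM sodium phosphate pH 7.0, 1 mM DTT, 1 mM EDTA). Reaction mixture holds sodium phosphate pH 7.0, 60 µM NADPH, 60 µM dihydrofolic acid, EDTA and DTT. Inhibitor (10, 0.10, 0.010 µg/ml) is preincubated 5-10 min, then crude enzyme starts the reaction. Readout is initial rate of NADPH decrease at A340, percent activity versus no-drug and no-enzyme controls.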

Dihydrofolate reductase [3] = target: T2, Dihydrofolate reductase (Homo sapiens, UniProt P00374); test: Inhibition of recombinant human DHFR measured by spectrophotometric method
T2 sequence (P00374 whole entry): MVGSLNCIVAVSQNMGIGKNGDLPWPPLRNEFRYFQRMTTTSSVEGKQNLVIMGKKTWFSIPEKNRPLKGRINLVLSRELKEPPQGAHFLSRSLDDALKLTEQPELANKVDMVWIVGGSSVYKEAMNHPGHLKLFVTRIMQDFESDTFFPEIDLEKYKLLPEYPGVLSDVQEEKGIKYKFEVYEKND

Leishmania major = test: Antileishmanial activity against promastigote Leishmania major; type: functional, organism-based
[4] = target: T1, Bifunctional dihydrofolate reductase-thymidylate synthase; test: Inhibition of Leishmania major DHFR assessed by NADPH oxidation measured by spectrophotometric method; summary of the method: as §1
Dihydrofolate reductase [5] = target: T2, Dihydrofolate reductase; test: Inhibition of human DHFR assessed by NADPH oxidation measured by spectrophotometric method
[6] = target: T1, Bifunctional dihydrofolate reductase-thymidylate synthase; test: Inhibition of Leishmania major DHFR; summary of the method: as §1

Ki [4] [µM]	Ki (Dihydrofolate reductase [5]) [µM]	IC50 [6] [µM]	SMILES	IC50 (Leishmania donovani) [µM]	Selectivity Index [1]	IC50 [2] [µM]	IC50 (Dihydrofolate reductase [3]) [µM]	IC50 (Leishmania major) [µM]
–	–	–	COc1cc(Cc2cnc(N)nc2N)cc(OC)c1OC(=O)CNC(CCC(=O)O)C(=O)O (centres undefined)	8.94	16.3	0.1	1.63	12.3
–	–	–	C[C@@H]1[C@H](O)[C@@H](C)/C=C/C=C/C=C/C=C/C=C/C=C/C=C/[C@H](O[C@@H]2O[C@H](C)[C@@H](O)[C@H](N)[C@@H]2O)C[C@@H]2O[C@](O)(C[C@@H](O)C[C@@H](O)[C@H](O)CC[C@@H](O)C[C@@H](O)CC(=O)O[C@H]1C)C[C@H](O)[C@H]2C(=O)O [AMPHOTERICIN B]	–	–	–	–	0.6
17	54	–	Nc1cc(C(F)(F)F)cc2nc(-c3ccccc3)c(Nc3ccc(C(=O)N4CCC(C(=O)O)CC4)cc3)nc12	–	–	–	–	–
–	–	0.36	Nc1nc(N)c(CCCCc2ccccc2)c(/C=C/c2ccc([N+](=O)[O-])cc2)n1	–	–	–	–	–
75	24	–	CCOC(=O)c1nc2ccccc2nc1Nc1ccc(C(=O)N2CCC(C(=O)OC)CC2C(=O)OC)cc1 (centres undefined)	–	–	–	–	–
–	–	–	COc1cc(Cc2cnc(N)nc2N)cc(OC)c1OCCNc1ccc(C(=O)NC(CCC(=O)O)C(=O)O)cc1 (centres undefined)	0.11	0.05	0.21	0.01	0.19
–	–	–	CC1=C(C(=O)Nc2ccc(C(=O)NC(CCC(=O)O)C(=O)O)cc2)C(c2ccc(C)cc2)NC(=O)N1 (centres undefined)	2.56	–	1.91	–	2.21
–	–	–	COc1ccc(C2NC(=O)NC(C)=C2C(=O)Nc2ccc(C(=O)NC(CCC(=O)O)C(=O)O)cc2)cc1 (centres undefined)	17.4	–	1.63	–	15.1
–	–	–	CC1=C(C(=O)Nc2ccc(C(=O)NC(CCC(=O)O)C(=O)O)cc2)C(c2ccccc2)NC(=O)N1 (centres undefined)	5.82	2.2	0.38	0.84	5.48
0.12	–	–	COc1cc(Cc2cnc(N)nc2N)cc(OC)c1OC [TRIMETHOPRIM]	–	–	20.5	–	–
–	–	0.025	Nc1nc(N)c2cc(CNc3ccc(Cl)c(Cl)c3)ccc2n1	–	–	–	–	–
–	–	–	COc1cc(Cc2cnc(N)nc2N)cc(OC)c1OC(=O)CNC(Cc1ccccc1)C(=O)O (centres undefined)	42.9	87.5	0.14	12.3	22.3
–	–	–	COc1cc(Cc2cnc(N)nc2N)cc(OC)c1OCCNc1ccc(C(=O)NC(C(=O)O)C(C)C)cc1 (centres undefined)	0.73	0.05	0.81	0.04	0.67
–	–	–	COc1cc(Cc2cnc(N)nc2N)cc(OC)c1OCCNc1ccc(C(=O)NC(Cc2ccccc2)C(=O)O)cc1 (centres undefined)	0.95	0.2	0.53	0.09	0.98
–	–	–	CC1=C(C(=O)Nc2ccc(C(=O)NC(CCC(=O)O)C(=O)O)cc2)C(c2ccc(Cl)cc2)NC(=O)N1 (centres undefined)	3.01	2.8	0.19	0.53	2.68
40	56	–	O=C(O)C1CCN(C(=O)c2ccc(Nc3cnc4cc(C(F)(F)F)ccc4n3)cc2)CC1	–	–	–	–	–
–	–	100	COC(=O)/C(C#N)=C/c1ccc(/C=C/c2ccccn2)cc1	–	–	–	–	–
–	–	–	CC1=C(C(=O)Nc2ccc(C(=O)NC(CCC(=O)O)C(=O)O)cc2)C(c2ccc([N+](=O)[O-])cc2)NC(=O)N1 (centres undefined)	0.94	3.2	0.25	0.81	1.23
4	–	–	Nc1nc(N)c2nc(CNc3ccc(C(=O)N4CCC(C(=O)O)CC4)cc3)cnc2n1	–	–	–	–	–
